Data reported in ChEMBL document CHEMBL1156637, “Bioactive 5alpha-pregnane-type steroidal alkaloids from Sarcococca hookeriana” (J Nat Prod, 2008).
≈ marks a conversion by molar mass, not a printed value. Calls of active or inactive are those of the source. The rule behind the calls is not given here.

How the values were obtained:
Cholinesterase = Cholinesterase (Homo sapiens, UniProt P06276); experiment: Inhibition of butyrylcholinesterase
Procedure, shortened: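 In vitro enzyme inhibition assay, reported as IC50 with the standard error of the mean from five assays.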

Pseudomonas [1] = experiment: Antibacterial activity against Pseudomonas pallida by agar well diffusion method; type: functional
Pseudomonas [2] = experiment: Antibacterial activity against Pseudomonas pallida assessed as zone of inhibition at 1.0 mg/mL by agar well diffusion method; type: functional; details: for zone of inhibition at 1000 µg/mL: read-out: IZ
Procedure, shortened: (§1)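 Agar well diffusion with pure compounds loaded into wells at 1.0 mg/mL. Zone of inhibition read in mm. Ampicillin is the reference for Gram-positive strains and gentamicin for Gram-negative strains.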

Micrococcus luteus [3] = experiment: Antibacterial activity against Micrococcus luteus assessed as zone of inhibition at 1.0 mg/mL by agar well diffusion method; type: functional; details: for zone of inhibition at 1000 µg/mL: read-out: IZ; procedure, shortened: as §1
Bacillus subtilis [4] = experiment: Antibacterial activity against Bacillus subtilis assessed as zone of inhibition at 1.0 mg/mL by agar well diffusion method; type: functional; details: read-out: IZ; procedure, shortened: as §1
Enterococcus faecalis [5] = experiment: Antibacterial activity against Streptococcus faecalis assessed as zone of inhibition at 1.0 mg/mL by agar well diffusion method; type: functional; details: for zone of inhibition at 1000 µg/mL: read-out: IZ; procedure, shortened: as §1
Bacillus subtilis [6] = experiment: Antibacterial activity against Bacillus subtilis by agar well diffusion method; type: functional
Micrococcus luteus [7] = experiment: Antibacterial activity against Micrococcus luteus by agar well diffusion method; type: functional
Acetylcholinesterase = Acetylcholinesterase (Homo sapiens, UniProt P22303); experiment: Inhibition of acetylcholinesterase
Acetylcholinesterase, sequence (P22303 whole entry): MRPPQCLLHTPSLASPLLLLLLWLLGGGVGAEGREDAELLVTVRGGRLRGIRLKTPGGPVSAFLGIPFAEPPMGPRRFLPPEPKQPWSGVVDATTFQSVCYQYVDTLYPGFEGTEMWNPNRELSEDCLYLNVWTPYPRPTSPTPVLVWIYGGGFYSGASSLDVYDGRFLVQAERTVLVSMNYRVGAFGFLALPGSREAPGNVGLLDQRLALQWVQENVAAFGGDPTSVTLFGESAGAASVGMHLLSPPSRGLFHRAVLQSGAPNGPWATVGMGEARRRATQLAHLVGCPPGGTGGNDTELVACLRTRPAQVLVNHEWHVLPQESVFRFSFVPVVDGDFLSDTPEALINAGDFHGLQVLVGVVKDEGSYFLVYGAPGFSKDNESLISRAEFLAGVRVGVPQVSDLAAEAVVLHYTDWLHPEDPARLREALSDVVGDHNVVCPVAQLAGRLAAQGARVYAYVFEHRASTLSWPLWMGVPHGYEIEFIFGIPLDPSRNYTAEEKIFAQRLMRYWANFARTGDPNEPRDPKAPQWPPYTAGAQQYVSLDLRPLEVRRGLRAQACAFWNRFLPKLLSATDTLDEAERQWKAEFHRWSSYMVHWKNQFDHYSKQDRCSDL

Leishmania major = experiment: Antileishmanial activity against Leishmania major; type: functional, organism-based
Micrococcus luteus [8] = experiment: Antibacterial activity against Micrococcus luteus assessed as zone of inhibition at 0.25 mg/mL by agar well diffusion method; type: functional; details: read-out: IZ
Procedure, shortened: (§2)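 Reference antibiotic (ampicillin for these Gram-positive strains) tested by agar well diffusion at 0.25 mg/mL. Inhibition zone diameter recorded in mm.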

Bacillus subtilis [9] = experiment: Antibacterial activity against Bacillus subtilis assessed as zone of inhibition at 0.25 mg/mL by agar well diffusion method; type: functional; details: read-out: IZ; procedure, shortened: as §2
Enterococcus faecalis [10] = experiment: Antibacterial activity against Streptococcus faecalis assessed as zone of inhibition at 0.25 mg/mL by agar well diffusion method; type: functional; details: read-out: IZ; procedure, shortened: as §2

Cholinesterase, sequence (P06276 whole entry): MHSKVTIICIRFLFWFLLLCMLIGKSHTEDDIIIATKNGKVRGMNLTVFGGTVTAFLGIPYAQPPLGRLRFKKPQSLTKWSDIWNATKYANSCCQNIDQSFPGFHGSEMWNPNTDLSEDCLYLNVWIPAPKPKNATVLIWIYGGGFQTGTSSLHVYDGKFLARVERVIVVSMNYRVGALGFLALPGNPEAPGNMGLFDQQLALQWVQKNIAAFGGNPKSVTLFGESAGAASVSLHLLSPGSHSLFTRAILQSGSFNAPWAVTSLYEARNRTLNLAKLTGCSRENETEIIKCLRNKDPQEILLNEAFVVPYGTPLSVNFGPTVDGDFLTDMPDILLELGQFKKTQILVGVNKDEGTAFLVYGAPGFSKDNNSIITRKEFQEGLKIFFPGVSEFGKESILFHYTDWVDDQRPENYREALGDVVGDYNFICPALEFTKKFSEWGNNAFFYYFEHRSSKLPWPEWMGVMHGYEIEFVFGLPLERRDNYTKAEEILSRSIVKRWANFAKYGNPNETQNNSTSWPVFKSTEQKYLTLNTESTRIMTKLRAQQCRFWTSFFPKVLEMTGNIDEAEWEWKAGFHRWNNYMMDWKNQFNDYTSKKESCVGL

| SMILES | IC50 (Cholinesterase) [µM] | MIC (Pseudomonas [1]) [µM] | zone of inhibition at 1000 µg/mL (Pseudomonas [2]) [mm] | zone of inhibition at 1000 µg/mL (Micrococcus luteus [3]) [mm] | zone of inhibition at 1000 µg/mL (Bacillus subtilis [4]) [mm] | zone of inhibition at 1000 µg/mL (Enterococcus faecalis [5]) [mm] | MIC (Bacillus subtilis [6]) [µM] | MIC (Micrococcus luteus [7]) [µM] | IC50 (Acetylcholinesterase) [µM] | Activity (Pseudomonas [2]) | Activity (Micrococcus luteus [3]) | Activity (Enterococcus faecalis [5]) | IC50 (Leishmania major) [µM] | zone of inhibition at 250 µg/mL (Micrococcus luteus [8]) [mm] | zone of inhibition at 250 µg/mL (Bacillus subtilis [9]) [mm] | zone of inhibition at 250 µg/mL (Enterococcus faecalis [10]) [mm] |
| --- | --- | --- | --- | --- | --- | --- | --- | --- | --- | --- | --- | --- | --- | --- | --- | --- |
| C[C@@H]([C@H]1CC[C@H]2[C@@H]3CC[C@H]4C[C@@H](N(C)C)CC[C@]4(C)[C@H]3CC[C@]12C)N(C)C | 1.6 | 167 (≈ 62.6 µg/mL) | 14.5 | 11 | 19 | 8 | 83.5 (≈ 31.3 µg/mL) | 167 (≈ 62.6 µg/mL) | 22.1 |  |  |  |  |  |  |  |
| CN[C@@H](C)[C@H]1CC[C@H]2[C@@H]3CC=C4C(=O)[C@@H](NC(=O)C=C(C)C)CC[C@]4(C)[C@H]3CC[C@]12C | 0.6 |  |  |  | 9 |  | 568 (≈ 242 µg/mL) |  | 9.9 | inactive | inactive | inactive |  |  |  |  |
| C/C=C(\C)C(=O)NC1=CC[C@@]2(C)C(=CC[C@H]3[C@@H]4CC[C@H]([C@H](C)NC)[C@@]4(C)CC[C@@H]32)C1=O |  | 35.6 (≈ 15.1 µg/mL) | 16.5 | 12.5 | 20 | 10 | 35.6 (≈ 15.1 µg/mL) | 143 (≈ 60.6 µg/mL) |  |  |  |  | 21.3 |  |  |  |
| C[C@@H]1[C@H](O)[C@@H](C)/C=C/C=C/C=C/C=C/C=C/C=C/C=C/[C@H](O[C@@H]2O[C@H](C)[C@@H](O)[C@H](N)[C@@H]2O)C[C@@H]2O[C@](O)(C[C@@H](O)C[C@@H](O)[C@H](O)CC[C@@H](O)C[C@@H](O)CC(=O)O[C@H]1C)C[C@H](O)[C@H]2C(=O)O [AMPHOTERICIN B] |  |  |  |  |  |  |  |  |  |  |  |  | 0.5 |  |  |  |
| CC1(C)S[C@@H]2[C@H](NC(=O)[C@H](N)c3ccccc3)C(=O)N2[C@H]1C(=O)O [AMPICILLIN] |  |  |  |  |  |  | 89.7 (≈ 31.3 µg/mL) | 5.6 (≈ 1.96 µg/mL) |  |  |  |  |  | 26 | 29 | 25 |
| C[C@@H]([C@H]1CC[C@H]2[C@@H]3CC[C@H]4C[C@@H](N)CC[C@]4(C)[C@H]3CC[C@]12C)N(C)C [CHONEMORPHINE] | 0.5 | 181 (≈ 62.6 µg/mL) | 14 | 11.5 | 16.5 | 10 | 90.3 (≈ 31.3 µg/mL) | 90.3 (≈ 31.3 µg/mL) | 28 |  |  |  |  |  |  |  |
| C[C@@H]([C@H]1CC[C@H]2[C@@H]3CC[C@H]4C(=O)C(NC=O)=CC[C@]4(C)[C@H]3CC[C@]12C)N(C)C [HOOKERIANAMIDE H] |  |  |  | 11 | 11.5 |  | 324 (≈ 125 µg/mL) | 324 (≈ 125 µg/mL) |  | inactive |  | inactive | 22.4 |  |  |  |
| CN[C@@H](C)[C@H]1CC[C@H]2[C@@H]3CC[C@H]4C[C@@H](N(C)C(=O)c5ccccc5)CC[C@]4(C)[C@H]3CC[C@]12C [HOOKERIANAMIDE I] |  | 69.4 (≈ 31.3 µg/mL) | 18.5 | 18 | 17.5 | 8 | 69.4 (≈ 31.3 µg/mL) | 34.7 (≈ 15.6 µg/mL) |  |  |  |  | 8.8 |  |  |  |
| CC(C)=CC(=O)N[C@H]1CC[C@@]2(C)[C@@H](CC[C@@H]3[C@@H]2CC[C@]2(C)C([C@H](C)N(C)C)=CC[C@@H]32)[C@H]1O [HOOKERIANAMIDE J] | 0.8 | 70.7 (≈ 31.3 µg/mL) | 12 |  | 15 |  | 141 (≈ 62.6 µg/mL) |  | 48.5 |  | inactive | inactive | 11.3 |  |  |  |
| C[C@@H]([C@H]1CC=C2[C@@H]3CCC4=C[C@@H](N(C)C)CC[C@]4(C)[C@H]3CC[C@@]21C)N(C)C [HOOKERIANAMIDE K] | 4 | 169 (≈ 62.6 µg/mL) | 10.5 | 9.5 | 13 | 10 | 338 (≈ 125 µg/mL) | 651 (≈ 241 µg/mL) | 24.2 |  |  |  | 6.8 |  |  |  |
| N=C(N)c1ccc(OCCCCCOc2ccc(C(=N)N)cc2)cc1 [PENTAMIDINE] |  |  |  |  |  |  |  |  |  |  |  |  | 7.5 |  |  |  |
| C/C=C(\C)C(=O)N[C@H]1CC[C@]2(C)[C@H]3CC[C@]4(C)[C@@H]([C@H](C)NC)CC[C@H]4[C@@H]3CC[C@H]2[C@H]1OC(C)=O [SARCOVAGINE C] | 0.4 | 32.1 (≈ 15.2 µg/mL) | 17.5 | 13.5 | 20 | 12 | 64.3 (≈ 30.4 µg/mL) | 64.3 (≈ 30.4 µg/mL) | 8.1 |  |  |  | 1.5 |  |  |  |
| CN[C@@H](C)[C@H]1CC[C@H]2[C@@H]3CC[C@H]4[C@@H](OC(C)=O)[C@@H](NC(=O)C=C(C)C)CC[C@]4(C)[C@H]3CC[C@]12C [VAGENINE A] |  | 64.3 (≈ 30.4 µg/mL) | 13.5 |  | 17 | 10 | 64.3 (≈ 30.4 µg/mL) |  |  |  | inactive |  | 3.3 |  |  |  |
